From ChEMBL document CHEMBL1128599, “Nucleoside conjugates. 14. Synthesis and antitumor activity of 1-beta-D-arabinofuranosylcytosine conjugates of ether lipids with improved water solubility” (J Med Chem, 1995)
“And” between values parts separate entries of the source, which are not always exact repeats. Identical values can stand only once.

Columns and labels:
Mus musculus [1] = assay: Number of mice (out of 6 mice) survived after treatment with 150 mg/kg/day of compound on 1, 5, 9 day treatment schedule for 45 days; format: functional
Method in brief: (§1)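 Groups of 6 male DBA/2Ros mice (20–29 g) were inoculated ip on day 0 with 1 × 10⁶ L1210 cells. Conjugate was given ip as a shaken or sonicated aqueous solution from day 1, over a wide dose range. Optimal-dose results are reported as ILS = (T/C − 1) × 100 from median survival, or as 45-day survivors.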

Mus musculus [2] = assay: Number of mice (out of 6 mice) survived after treatment with 200 mg/kg/day of compound on a 1,7 day treatment schedule for 45 days; format: functional; method in brief: as §1
Mus musculus [3] = assay: Antitumor activity at 200 mg/kg/day on a 1 day treatment schedule, qd against L1210 infected mice was expressed as increase in life span (ILS); format: functional; details: L1210, 24 h; method in brief: as §1
Mus musculus [4] = assay: Number of mice (out of 6 mice) survived after treatment with 200 mg/kg/day of compound on a 1 day treatment schedule for 45 days; format: functional; method in brief: as §1
Mus musculus [5] = assay: Antitumor activity at 150 mg/kg/day on 1, 5, 9 day treatment schedule, qd against L1210 infected mice was expressed as increase in life span (ILS); format: functional; details: L1210, 216 h; method in brief: as §1
[6] = Solubility in water determined by UV absorption at 272 nm; format: physicochemical; details: read-out: S
Mus musculus [7] = assay: Antitumor activity at 200 mg/kg/day on a 1,7 day treatment schedule, qd against L1210 infected mice was expressed as increase in life span (ILS); format: functional; method in brief: as §1
Mus musculus [8] = assay: Antitumor activity at 300 mg/kg/day on a 1 day treatment schedule, qd against L1210 infected mice by sonication method was expressed as increase in life span (ILS); format: functional; details: L1210, 24 h
Method in brief: (§2)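 L1210 cells (1 × 10⁶) were inoculated ip into male DBA/2Ros mice (20–29 g, 6 per group) on day 0. Ip dosing began day 1. Conjugate in water suspension was sonicated 2 min (20–60 °C), then 0.22 μm filtered. Over a 45-day observation, read-outs were median survival T/C, ILS = (T/C − 1) × 100, or number alive at day 45.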

Mus musculus [9] = assay: Number of mice (out of 6 mice) survived after treatment with 150 mg/kg/day of compound on 1, 5, 9 day by shaking method treatment schedule for 45 days; format: functional
Method in brief: (§3)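 Male DBA/2Ros mice (20–29 g, groups of 6) got 1 × 10⁶ L1210 leukemia cells ip on day 0. Ip treatment started day 1. Conjugate was shaken in sterile water for 2 h at room temperature, then 0.22 μm filtered. Mice were observed 45 days. Read-outs were median survival T/C with ILS = (T/C − 1) × 100, or 45-day survivors.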

Mus musculus [10] = assay: Antitumor activity at 300 mg/kg/day on a 1 day treatment schedule, qd against L1210 infected mice by shaking method was expressed as increase in life span (ILS); format: functional; details: L1210, 24 h; method in brief: as §3
Mus musculus [11] = assay: Antitumor activity at 150 mg/kg/day on 1, 5, 9 day treatment schedule, qd against L1210 infected mice by sonication method was expressed as increase in life span (ILS); format: functional; details: L1210, 216 h; method in brief: as §2
Mus musculus [12] = assay: Antitumor activity at 150 mg/kg/day on 1, 5, 9 day treatment schedule, qd against L1210 infected mice by shaking method was expressed as increase in life span (ILS); format: functional; details: L1210, 216 h; method in brief: as §3
Mus musculus [13] = assay: Number of mice (out of 6 mice) survived after treatment with 150 mg/kg/day of compound on 1, 5, 9 day by sonication method treatment schedule for 45 days; format: functional; method in brief: as §2
Mus musculus [14] = assay: Number of mice (out of 6 mice) survived after treatment with 300 mg/kg/day of compound on a 1 day by shaking method treatment schedule for 45 days; format: functional; method in brief: as §3
Mus musculus [15] = assay: Number of mice (out of 6 mice) survived after treatment with 300 mg/kg/day of compound on a 1 day by sonication method treatment schedule for 45 days; format: functional; method in brief: as §2
Mus musculus [16] = assay: Antitumor activity at 300 mg/Kg/day on a 1 day treatment schedule, qd against L1210 infected mice was expressed as increase in life span (ILS); format: functional; details: L1210, 24 h; method in brief: as §1
Mus musculus [17] = assay: Number of mice (out of 6 mice) survived after treatment with 300 mg/kg/day of compound on a 1 day treatment schedule for 45 days; format: functional; method in brief: as §1
Mus musculus [18] = assay: Antitumor activity at 300 mg/kg/day on a 1,7 day treatment schedule, qd against L1210 infected mice was expressed as increase in life span (ILS); format: functional; method in brief: as §1
Mus musculus [19] = assay: Number of mice (out of 6 mice) survived after treatment with 300 mg/kg/day of compound on a 1,7 day treatment schedule for 45 days; format: functional; method in brief: as §1
Mus musculus [20] = assay: Antitumor activity at 200 mg/kg/day on a 1 day treatment schedule, qd against L1210 infected mice by shaking method was expressed as increase in life span (ILS); format: functional; details: L1210, 24 h; method in brief: as §3
Mus musculus [21] = assay: Antitumor activity at 200 mg/kg/day on a 1 day treatment schedule, qd against L1210 infected mice by sonication method was expressed as increase in life span (ILS); format: functional; details: L1210, 24 h; method in brief: as §2
Mus musculus [22] = assay: Antitumor activity at 300 mg/kg/day on a 1,7 day treatment schedule, qd against L1210 infected mice by shaking method was expressed as increase in life span (ILS); format: functional; method in brief: as §3

`CCCCCCCCCCCCCCCC(=O)OC(COCCCCCCCCCCCC)COP(=O)([O-])OP(=O)([O-])OC[C@H]1OC(n2ccc(N)nc2=O)[C@@H](O)[C@@H]1O.[Na+].[Na+]` (stereo not given in full) gave a No. of mice (Mus musculus [1]) of 3, a No. of mice (Mus musculus [2]) of 0 and an ILS at 200 mg/kg/day (Mus musculus [3]) of 128%. For the same molecule, the No. of mice (Mus musculus [4]) was 0, the ILS at 150 mg/kg/day (Mus musculus [5]) was over 313% and the solubility [6] was over 131 mM. It also gave an ILS at 200 mg/kg/day (Mus musculus [7]) of 286%.
For `CCCCCCCCCCCCCCCCOCC(COP(=O)([O-])OP(=O)([O-])OC[C@H]1OC(n2ccc(N)nc2=O)[C@@H](O)[C@@H]1O)OC(=O)CCCCCCCCCCCCC.[Na+].[Na+]` (stereo not given in full), the ILS at 300 mg/kg/day (Mus musculus [8]) was over 464%, the No. of mice (Mus musculus [9]) was 5 and the ILS at 300 mg/kg/day (Mus musculus [10]) was 258%. For the same molecule, the ILS at 150 mg/kg/day (Mus musculus [11]) was over 463%, the ILS at 150 mg/kg/day (Mus musculus [12]) was over 463% and the solubility [6] was over 107 mM. The No. of mice (Mus musculus [13]) was 4, the No. of mice (Mus musculus [14]) was 1 and the No. of mice (Mus musculus [15]) was 3.
Work on `CCCCCCCCCCCCCCCCOCC(COP(=O)([O-])OP(=O)([O-])OC[C@H]1OC(n2ccc(N)nc2=O)[C@@H](O)[C@@H]1O)OC(=O)CCCCCCCCCCC.[Na+].[Na+]` (stereo not given in full) yielded a No. of mice (Mus musculus [1]) of 5, an ILS at 300 mg/kg/day (Mus musculus [16]) of 119% and a No. of mice (Mus musculus [2]) of 3. For the same molecule, the No. of mice (Mus musculus [17]) was 0, the ILS at 150 mg/kg/day (Mus musculus [5]) was over 463% and the solubility [6] was over 132 mM. The ILS at 300 mg/kg/day (Mus musculus [18]) was over 350%.
Molecule `CCCCCCCCCCCCCC(=O)OC(COCCCCCCCCCCCC)COP(=O)([O-])OP(=O)([O-])OC[C@H]1OC(n2ccc(N)nc2=O)[C@@H](O)[C@@H]1O.[Na+].[Na+]` (stereo not given in full) has a No. of mice (Mus musculus [1]) of 3, an ILS at 200 mg/kg/day (Mus musculus [3]) of 69% and a No. of mice (Mus musculus [4]) of 0. The ILS at 150 mg/kg/day (Mus musculus [5]) was over 394% and the solubility [6] was over 146 mM.
With `CCCCCCCCCCCCCCCC(=O)OC(COCCCCCCCCCCCCCC)COP(=O)([O-])OP(=O)([O-])OC[C@H]1OC(n2ccc(N)nc2=O)[C@@H](O)[C@@H]1O.[Na+].[Na+]` (stereo not given in full) the No. of mice (Mus musculus [1]) was 3 and 5, the ILS at 300 mg/kg/day (Mus musculus [8]) was over 206% and the No. of mice (Mus musculus [19]) was 1. For the same molecule, the ILS at 300 mg/kg/day (Mus musculus [10]) was over 543%, the ILS at 150 mg/kg/day (Mus musculus [11]) was over 463% and the No. of mice (Mus musculus [17]) was 4 and 2. The ILS at 150 mg/kg/day (Mus musculus [12]) was over 350%, the ILS at 200 mg/kg/day (Mus musculus [20]) was 275% and the ILS at 200 mg/kg/day (Mus musculus [21]) was 206%. For the same molecule, the No. of mice (Mus musculus [4]) was 2 and 1, the solubility [6] was over 43 mM and the ILS at 300 mg/kg/day (Mus musculus [22]) was 107%.
`CCCCCCCCCCCCCCCCOCC(COP(=O)([O-])OP(=O)([O-])OC[C@H]1OC(n2ccc(N)nc2=O)[C@@H](O)[C@@H]1O)OC(=O)CCCCCCCCCCCCCCC.[Na+].[Na+]` (stereo not given in full) showed a No. of mice (Mus musculus [1]) of 3, an ILS at 200 mg/kg/day (Mus musculus [3]) of over 250% and a No. of mice (Mus musculus [4]) of 3. It also gave an ILS at 150 mg/kg/day (Mus musculus [5]) of 306% and a solubility [6] of 0.13 mM.
`CCCCCCCCCCCCCCOCC(COP(=O)([O-])OP(=O)([O-])OC[C@H]1OC(n2ccc(N)nc2=O)[C@@H](O)[C@@H]1O)OC(=O)CCCCCCCCCCCCC.[Na+].[Na+]` (stereo not given in full) gave a No. of mice (Mus musculus [1]) of 1, an ILS at 300 mg/kg/day (Mus musculus [16]) of 178% and a No. of mice (Mus musculus [17]) of 0. The ILS at 150 mg/kg/day (Mus musculus [5]) was 125% and the solubility [6] was over 121 mM.
